These results are taken from ChEMBL document CHEMBL1125495, “Inhibitors of human renin with C-termini derived from amides and esters of alpha-mercaptoalkanoic acids” (J Med Chem, 1992).

Test [1] concerns the target T1, Renin (Homo sapiens, UniProt P00797).
T1 sequence (P00797 whole entry): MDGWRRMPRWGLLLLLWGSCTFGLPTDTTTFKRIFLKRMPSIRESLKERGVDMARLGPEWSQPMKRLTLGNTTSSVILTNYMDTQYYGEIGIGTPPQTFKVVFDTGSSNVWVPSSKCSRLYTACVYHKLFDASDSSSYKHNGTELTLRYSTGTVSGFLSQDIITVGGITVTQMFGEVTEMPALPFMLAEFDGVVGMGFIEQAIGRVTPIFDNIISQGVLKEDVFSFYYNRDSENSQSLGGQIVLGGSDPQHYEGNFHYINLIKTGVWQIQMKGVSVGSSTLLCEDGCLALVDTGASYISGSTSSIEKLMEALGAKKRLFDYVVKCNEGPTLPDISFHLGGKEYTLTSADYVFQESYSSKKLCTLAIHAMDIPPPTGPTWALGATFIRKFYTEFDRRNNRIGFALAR
The test can be described thus: Inhibition of human plasma renin. In kind it is cell-free.

In test [2] the test system is Rhesus monkey. The test can be described thus: Half life of hypotensive effect in sodium deficient rhesus monkeys after iv administration (dose 0.1 mg/kg). The arrangement: dose 0.1 mg/kg. In kind it is functional, organism-based. As to conditions: Cercopithecidae. An outline of the steps: (§1)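 Conscious male and female rhesus monkeys (N = 2) with chronic arterial access ports for direct MAP and heart-rate monitoring, and venous catheters for dosing. Animals were kept on a low-sodium diet, given furosemide the evening before, and fasted 18 h before and during the study. Compound was given iv in 0.05% acetic acid/5% dextrose/H2O, 20 min after a vehicle control dose. Peak changes were averaged, and the hypotensive half-life was read from time plots.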

For test [3], the target named is T2, Renin (Homo sapiens) (UniProt P00797).
T2 sequence (whole entry): T1 sequence (P00797 whole entry)
In words: In vivo inhibition of plasma renin activity in sodium deficient rhesus monkeys after iv administration (dose 0.1 mg/kg, determined at peak deltaMAP). In kind it is functional, organism-based. On the set-up: dose 0.1 mg/kg. As to conditions: Cercopithecidae, target entry is the homologue from another species, at 0.1 mg/kg. A digest of the protocol:
(§2)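 Sodium-deficient rhesus monkeys (N = 2) were kept on a low-sodium diet, given furosemide the evening before, and fasted 18 h. Compound was given iv through a venous catheter in 0.05% acetic acid/5% dextrose/H2O, 20 min after vehicle. Blood was drawn periodically via an arterial access port for plasma renin activity. Percent inhibition was taken at peak ΔMAP.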

In test [4] the test system is Rhesus monkey. The test can be described thus: In vivo effect on mean arterial pressure(peak deltaMAP) in sodium deficient rhesus monkeys after iv administration (dose 0.1 mg/kg). In kind it is functional, Cercopithecidae, Artery. An outline of the steps:
as §1

The subject of test [5] is Rhesus monkey. In words: In vivo effect on heart rate(peak deltaHR) in sodium deficient rhesus monkeys after iv administration (dose 0.1 mg/kg). In kind it is functional, Cercopithecidae. An outline of the steps: as §1
For test [6], the system named is Rhesus monkey. The test can be described thus: Half life of hypotensive effect in sodium deficient rhesus monkeys after iv administration (dose 0.63 mg/kg). In kind it is functional, organism-based. The arrangement: dose 0.63 mg/kg. The note with it: Cercopithecidae. A digest of the protocol:
as §1

The target in test [7] is T2, Renin (Homo sapiens). The test can be described thus: In vivo inhibition of plasma renin activity in sodium deficient rhesus monkeys after iv administration (dose 0.63 mg/kg, determined at peak deltaMAP). As to conditions: Cercopithecidae; target entry is the homologue from another species; at 0.63 mg/kg. In kind it is functional, organism-based. On the set-up: dose 0.63 mg/kg. A digest of the protocol:
as §2

Test [8] has as its system Rhesus monkey. The test can be described thus: In vivo effect on heart rate(peak deltaHR) in sodium deficient rhesus monkeys after iv administration (dose 0.63 mg/kg). In kind it is functional, Cercopithecidae. A digest of the protocol:
as §1

Test [9] concerns Rhesus monkey. The test can be described thus: In vivo effect on mean arterial pressure(peak deltaMAP) in sodium deficient rhesus monkeys after iv administration (dose 0.63 mg/kg). In kind it is functional, Cercopithecidae, Artery. An outline of the steps: as §1
Test [10] concerns the target T2, Renin (Homo sapiens). The note with it: Cercopithecidae; at 0.99 mg/kg.
The subject of test [11] is Rhesus monkey. The test can be described thus: In vivo effect on heart rate(peak deltaHR) in sodium deficient rhesus monkeys after iv administration (dose 0.99 mg/kg). In kind it is functional, Cercopithecidae. An outline of the steps:
as §1

The test system of test [12] is Rhesus monkey. The test can be described thus: In vivo effect on mean arterial pressure(peak deltaMAP) in sodium deficient rhesus monkeys after iv administration (dose 0.99 mg/kg). In kind it is functional, Cercopithecidae, Artery. An outline of the steps:
as §1

In test [13] the test system is Rhesus monkey. The test can be described thus: Half life of hypotensive effect in sodium deficient rhesus monkeys after iv administration (dose 0.99 mg/kg). In kind it is functional, organism-based. The arrangement: dose 0.99 mg/kg. As to conditions: Cercopithecidae. An outline of the steps:
as §1

A value given as a limit tells only on which side of the number the result lay.

Compound `CC(C)CC(C(=O)NCCN1CCOCC1)[S+]([O-])C[C@H](O)[C@H](CC1CCCCC1)NC(=O)[C@H](Cc1cnc[nH]1)NC(=O)[C@H](Cc1ccccc1)NC(=O)OC(C)(C)C` (stereo partly drawn) showed an IC50 in [1] of 0.088 µM.
The same measure, in the same setting: to `CC(C)CC(C(=O)NCCN1CCOCC1)S(=O)(=O)C[C@H](O)[C@H](CC1CCCCC1)NC(=O)[C@H](Cc1c[nH]cn1)NC(=O)[C@H](Cc1ccccc1)NC(=O)OC(C)(C)C` (stereo partly drawn) belongs 0.077 µM.
Compound `CC(C)(C)OC(=O)N[C@@H](Cc1ccccc1)C(=O)N[C@@H](Cc1c[nH]cn1)C(=O)N[C@@H](CC1CCCCC1)[C@@H](O)CS(=O)(=O)CC(=O)NCCN1CCOCC1` yielded a T1/2 in test [2] of less than 10 min. Besides, the inhibition in [3] came out at 88%. In test [4], the “Peak deltaMAP” value is reported as -15 mmHg. Further, the “Peak deltaHR” value in [5] is listed as -18 beats min-1.
`CC(C)CC(SC[C@H](O)[C@H](CC1CCCCC1)NC(=O)[C@H](Cc1cnc[nH]1)NC(=O)[C@H](Cc1ccccc1)NC(=O)OC(C)(C)C)C(=O)NCCN1CCOCC1` (stereo partly drawn) gave an IC50 in test [1] of 0.073 µM.
For `CC(C)(C)OC(=O)N[C@@H](Cc1ccccc1)C(=O)N[C@@H](Cc1c[nH]cn1)C(=O)N[C@@H](CC1CCCCC1)[C@@H](O)CS(=O)(=O)CC(=O)NC1CCN(Cc2ccccc2)CC1`, in test [1], the half-maximal inhibitory concentration (IC50) turned out to be 0.034 µM.
On the same count and under the same terms, to `CN1CCN(C(=O)CS(=O)(=O)C[C@H](O)[C@H](CC2CCCCC2)NC(=O)[C@H](Cc2c[nH]cn2)NC(=O)[C@H](Cc2ccccc2)NC(=O)OC(C)(C)C)CC1` belongs 0.02 µM.
For `CCOC(=O)CSC[C@H](O)[C@H](CC1CCCCC1)NC(=O)[C@H](Cc1c[nH]cn1)NC(=O)[C@H](Cc1ccccc1)NC(=O)OC(C)(C)C`, the T1/2 in test [6] is less than 10 min. Also, the inhibition in test [7] was determined as 87%. In test [8], the “Peak deltaHR” value was -23 beats min-1. In addition, in [9], the “Peak deltaMAP” value is recorded as -15 mmHg.
In the case of `CC(C)(C)OC(=O)N[C@@H](Cc1ccccc1)C(=O)N[C@@H](Cc1cnc[nH]1)C(=O)N[C@@H](CC1CCCCC1)[C@@H](O)C[S+]([O-])CC(=O)NCCN1CCOCC1` (stereo partly drawn), in test [1], the IC50 stood at 0.019 µM.
In the case of `CC(C)(C)OC(=O)N[C@@H](Cc1ccccc1)C(=O)N[C@@H](Cc1c[nH]cn1)C(=O)N[C@@H](CC1CCCCC1)[C@@H](O)CSCC(=O)NCc1ccncc1`, the inhibition in test [10] came out at 88%. The “Peak deltaHR” value in test [11] was -26 beats min-1. Also, the “Peak deltaMAP” value in test [12] is recorded as -16 mmHg. Moreover, the T1/2 in [13] is less than 10 min.
